These results are taken from ChEMBL document CHEMBL1155751, “Two phenanthraquinones from Dendrobium moniliforme” (J Nat Prod, 2001).

Activity calls are given as the source filed them. The calls are words filed in the database; no cut-off is given here.

Data set [1] deals with RAW264.7. Nature of the data set: Antiinflammatory activity in mouse RAW264.7 cells assessed as inhibition of LPS-induced prostaglandin E2 formation at 1 uM treated 1 hr before LPS challenge measured after 24 hrs by EIA. In kind it is functional. Put shortly:
(§1)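 RAW 264.7 cells were seeded at 2 × 10^5 cells/well in DMEM with 5% heat-inactivated FBS, penicillin and streptomycin, and left to adhere overnight. Cells got DMSO or compound at 37 °C for 1 h, then 1 µg/mL LPS (E. coli 0111:B4) for 24 h. Medium nitrite was read by Griess (550 nm, NaNO2 standard), TNF-α by ELISA and PGE2 by EIA. Means ± SEM, N = 3-4.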

The test system of data set [2] is Mast cell. In words: Inhibition of secretagogue-induced beta-glucuronidase release in Sprague-Dawley rat peritoneal mast cells at 30 uM treated 3 mins before secretagogue challenge measured after 15 mins.
Data set [3] relates to N9. Nature of the data set: Antiinflammatory activity in mouse N9 cells assessed as inhibition of LPS and IFN-gamma-induced TNFalpha formation at 3 uM treated 1 hr before LPS and IFN-gamma challenge measured after 24 hrs by ELISA. To be noted: N9, read-out: INH.
The subject of data set [4] is Mast cell. In words: Inhibition of secretagogue-induced histamine release in Sprague-Dawley rat peritoneal mast cells at 30 uM […] secretagogue challenge measured after 15 mins. The format is functional. To be noted: read-out: INH, in the assay text read “3 mins before” for “30 mins before”. Put shortly:
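Peritoneal mast cells came from exsanguinated Sprague-Dawley rats by heparinized Tyrode's lavage, purified through 38% BSA, and resuspended at (1-1.5) × 10^6 cells/mL in Tyrode's with 0.1% BSA. Supernatant β-glucuronidase was read at 550 nm (phenolphthalein glucuronide, pH 4.5) and histamine by o-phthaldialdehyde fluorescence at 350/450 nm. Release is % of the Triton X-100 total.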

In data set [5] the test system is RAW264.7. Nature of the data set: Cytotoxicity against mouse RAW264.7 cells assessed as LDH release. In kind it is cell-based.
The subject of data set [6] is RAW264.7. In words: Antiinflammatory activity in mouse RAW264.7 cells assessed as LPS-induced nitrite levels at 1 uM treated 1 hr before LPS challenge measured after 24 hrs by Griess reaction (Rvb=46.6 +/- 0.4). In kind it is functional. In outline:
as §1

The test system of data set [7] is N9. Nature of the data set: Cytotoxicity against mouse N9 cells assessed as LDH release. In kind it is cell-based.
Data set [8] deals with Neutrophil. In words: Inhibition of secretagogue-induced histamine release in rat neutrophils at 30 uM treated 30 mins before secretagogue challenge measured after 15 mins. In kind it is functional, cell-based.
For data set [9], the system named is Neutrophil. Nature of the data set: Inhibition of secretagogue-induced superoxide anion generation in rat neutrophils at 30 uM treated 30 mins before secretagogue challenge measured after 15 mins. The format is functional, cell-based.
Data set [10] relates to N9. In words: Antiinflammatory activity in mouse N9 cells assessed as inhibition of LPS and IFN-gamma-induced nitrite formation at 3 uM treated 1 hr before LPS and IFN-gamma challenge measured after 24 hrs by Griess reaction. Conditions: N9, read-out: INH.
Data set [11] deals with RAW264.7. In words: Antiinflammatory activity in mouse RAW264.7 cells assessed as inhibition of LPS-induced TNFalpha formation at 1 uM treated 1 hr before LPS challenge measured after 24 hrs by ELISA. In kind it is functional. In outline:
as §1

The test system of data set [12] is Neutrophil. In words: Inhibition of secretagogue-induced beta-glucuronidase release in rat neutrophils at 30 uM treated 30 mins before secretagogue challenge measured after 15 mins. In kind it is functional, cell-based.
Data set [13] concerns Mast cell. In words: Secretagogue-induced histamine release in Sprague-Dawley rat peritoneal mast cells at 30 uM treated 3 mins before secretagogue challenge measured after 15 mins.

`COC1=CC(=O)c2ccc3cc(OC)cc(O)c3c2C1=O` [DENBINOBIN]: the values for the inhibition at 1 µM in the data set with RAW264.7 [1] and with RAW264.7 [11] were 43% and 62%, respectively. Further, the inhibition at 30 µM with Mast cell [2] is 40%; with Mast cell [4], 39%. For the same compound, the inhibition at 3 µM in the data set with N9 [3] was determined as 70%; with N9 [10], 44%. Besides, the Activity in the data set on RAW264.7 [5] was less than 10%; in the data set with RAW264.7 [6], 40.4 µM; in the data set with N9 [7], less than 10%. Besides, the result in the data set with Neutrophil [8], in the data set on Neutrophil [9] and in the data set with Neutrophil [12] was inactive.
In the data set on Mast cell [2], `CCN(CC)CCCC(C)Nc1c2ccc(Cl)cc2nc2ccc(OC)cc12` (centres undefined) [QUINACRINE] showed an inhibition at 30 µM of 8.7%. This compound registered a histamine release at 30 µM in the data set on Mast cell [13] of 18.4%.
